Experimental data as given in ChEMBL document CHEMBL5653631, “A Potent and Selective ULK1 Inhibitor Suppresses Autophagy and Sensitizes Cancer Cells to Nutrient Stress” (iScience, 2018).
One block for each compound: values may come before it. The source made the active and inactive calls. No cut-off for these calls is given here.

What was measured:
[1] = target: Dual specificity protein kinase CLK1 (Homo sapiens) (UniProt P49759); experiment: Inhibition of human recombinant CLK1 at 500 nM in presence of ATP by radiometric assay relative to control
Dual specificity protein kinase CLK1 (Homo sapiens), sequence (P49759 whole entry, looked up): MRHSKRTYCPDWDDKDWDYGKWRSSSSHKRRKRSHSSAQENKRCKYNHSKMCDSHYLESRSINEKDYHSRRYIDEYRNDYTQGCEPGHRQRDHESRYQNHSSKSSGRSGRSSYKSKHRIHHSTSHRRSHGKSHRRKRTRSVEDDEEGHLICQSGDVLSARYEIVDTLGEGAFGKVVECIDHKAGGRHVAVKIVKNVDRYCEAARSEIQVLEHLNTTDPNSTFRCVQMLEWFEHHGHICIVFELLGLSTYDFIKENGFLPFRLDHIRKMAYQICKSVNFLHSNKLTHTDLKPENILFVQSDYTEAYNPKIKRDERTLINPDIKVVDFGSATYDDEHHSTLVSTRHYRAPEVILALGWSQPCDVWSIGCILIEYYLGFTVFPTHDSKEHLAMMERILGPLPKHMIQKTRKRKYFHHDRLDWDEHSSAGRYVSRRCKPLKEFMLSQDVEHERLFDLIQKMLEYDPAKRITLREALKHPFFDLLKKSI

[2] = target: Tyrosine-protein kinase JAK2 (Homo sapiens) (UniProt O60674); experiment: Inhibition of human recombinant JAK2 at 500 nM related to control ULK1
Tyrosine-protein kinase JAK2 (Homo sapiens), sequence (O60674 whole entry): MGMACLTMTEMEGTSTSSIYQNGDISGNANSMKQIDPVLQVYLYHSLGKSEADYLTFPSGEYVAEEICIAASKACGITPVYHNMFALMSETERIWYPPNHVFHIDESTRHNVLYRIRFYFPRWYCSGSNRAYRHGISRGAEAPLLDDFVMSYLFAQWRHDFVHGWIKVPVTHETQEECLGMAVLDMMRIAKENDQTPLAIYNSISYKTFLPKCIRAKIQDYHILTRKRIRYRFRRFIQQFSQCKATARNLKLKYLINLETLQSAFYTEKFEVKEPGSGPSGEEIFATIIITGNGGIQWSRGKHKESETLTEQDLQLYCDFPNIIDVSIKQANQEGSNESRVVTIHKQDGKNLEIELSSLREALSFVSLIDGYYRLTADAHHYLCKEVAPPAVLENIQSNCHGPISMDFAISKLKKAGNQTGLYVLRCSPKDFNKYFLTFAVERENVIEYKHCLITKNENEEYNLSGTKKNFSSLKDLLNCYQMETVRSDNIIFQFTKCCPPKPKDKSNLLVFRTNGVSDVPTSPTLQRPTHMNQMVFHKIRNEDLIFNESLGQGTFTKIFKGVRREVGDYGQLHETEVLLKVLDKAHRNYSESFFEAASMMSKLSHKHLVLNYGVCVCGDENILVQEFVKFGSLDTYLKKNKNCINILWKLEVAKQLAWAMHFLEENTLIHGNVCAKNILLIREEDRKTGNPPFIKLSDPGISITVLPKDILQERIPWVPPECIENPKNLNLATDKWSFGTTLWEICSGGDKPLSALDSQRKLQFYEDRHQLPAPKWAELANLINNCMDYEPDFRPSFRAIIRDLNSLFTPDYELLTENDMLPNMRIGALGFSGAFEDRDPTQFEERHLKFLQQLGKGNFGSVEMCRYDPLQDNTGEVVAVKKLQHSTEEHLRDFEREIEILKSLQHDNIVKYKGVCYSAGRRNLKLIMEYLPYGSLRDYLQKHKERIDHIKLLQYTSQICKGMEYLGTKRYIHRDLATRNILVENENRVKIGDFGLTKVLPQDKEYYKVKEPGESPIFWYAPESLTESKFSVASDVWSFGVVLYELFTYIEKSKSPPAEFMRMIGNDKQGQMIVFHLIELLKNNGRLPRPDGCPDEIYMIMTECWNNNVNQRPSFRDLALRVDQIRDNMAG

[3] = target: Homeodomain-interacting protein kinase 2 (Homo sapiens) (UniProt Q9H2X6); experiment: Inhibition of human recombinant HIPK2 at 500 nM in presence of ATP by radiometric assay relative to control
Homeodomain-interacting protein kinase 2 (Homo sapiens), sequence (Q9H2X6 whole entry, looked up): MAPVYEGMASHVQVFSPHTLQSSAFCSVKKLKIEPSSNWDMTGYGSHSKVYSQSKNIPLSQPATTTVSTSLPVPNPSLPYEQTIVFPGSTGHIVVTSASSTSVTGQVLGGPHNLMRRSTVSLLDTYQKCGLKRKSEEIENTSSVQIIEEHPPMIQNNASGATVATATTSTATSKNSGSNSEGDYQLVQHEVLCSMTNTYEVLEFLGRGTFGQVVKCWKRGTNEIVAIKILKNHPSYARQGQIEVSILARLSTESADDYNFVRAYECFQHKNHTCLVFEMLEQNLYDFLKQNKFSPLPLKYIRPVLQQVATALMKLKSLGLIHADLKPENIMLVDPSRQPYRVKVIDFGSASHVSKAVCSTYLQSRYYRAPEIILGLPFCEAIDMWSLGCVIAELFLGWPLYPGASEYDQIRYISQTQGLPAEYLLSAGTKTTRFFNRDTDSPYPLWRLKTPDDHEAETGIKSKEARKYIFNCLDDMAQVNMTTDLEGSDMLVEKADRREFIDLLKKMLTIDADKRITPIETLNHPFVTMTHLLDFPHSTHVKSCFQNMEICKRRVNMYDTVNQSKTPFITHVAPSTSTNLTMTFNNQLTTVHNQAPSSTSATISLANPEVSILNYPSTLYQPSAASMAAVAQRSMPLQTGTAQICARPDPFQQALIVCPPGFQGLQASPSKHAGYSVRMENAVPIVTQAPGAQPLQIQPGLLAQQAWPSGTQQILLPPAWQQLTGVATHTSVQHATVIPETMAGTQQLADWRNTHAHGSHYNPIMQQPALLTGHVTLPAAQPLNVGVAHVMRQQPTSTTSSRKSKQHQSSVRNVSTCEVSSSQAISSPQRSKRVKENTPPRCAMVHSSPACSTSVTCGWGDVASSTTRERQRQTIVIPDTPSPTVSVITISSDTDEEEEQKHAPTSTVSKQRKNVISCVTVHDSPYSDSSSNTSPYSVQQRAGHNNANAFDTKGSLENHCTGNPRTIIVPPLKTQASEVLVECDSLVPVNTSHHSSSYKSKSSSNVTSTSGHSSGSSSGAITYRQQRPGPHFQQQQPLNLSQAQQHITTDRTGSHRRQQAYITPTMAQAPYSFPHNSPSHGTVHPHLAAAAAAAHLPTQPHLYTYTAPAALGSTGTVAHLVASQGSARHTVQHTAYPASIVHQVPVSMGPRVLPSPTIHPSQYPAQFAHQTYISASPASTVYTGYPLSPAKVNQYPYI

[4] = target: T1, Inhibitor of nuclear factor kappa-B kinase subunit beta (Homo sapiens) (UniProt O14920); experiment: Inhibition of human recombinant IKKb at 500 nM in presence of ATP by radiometric assay relative to control
T1 sequence (whole entry): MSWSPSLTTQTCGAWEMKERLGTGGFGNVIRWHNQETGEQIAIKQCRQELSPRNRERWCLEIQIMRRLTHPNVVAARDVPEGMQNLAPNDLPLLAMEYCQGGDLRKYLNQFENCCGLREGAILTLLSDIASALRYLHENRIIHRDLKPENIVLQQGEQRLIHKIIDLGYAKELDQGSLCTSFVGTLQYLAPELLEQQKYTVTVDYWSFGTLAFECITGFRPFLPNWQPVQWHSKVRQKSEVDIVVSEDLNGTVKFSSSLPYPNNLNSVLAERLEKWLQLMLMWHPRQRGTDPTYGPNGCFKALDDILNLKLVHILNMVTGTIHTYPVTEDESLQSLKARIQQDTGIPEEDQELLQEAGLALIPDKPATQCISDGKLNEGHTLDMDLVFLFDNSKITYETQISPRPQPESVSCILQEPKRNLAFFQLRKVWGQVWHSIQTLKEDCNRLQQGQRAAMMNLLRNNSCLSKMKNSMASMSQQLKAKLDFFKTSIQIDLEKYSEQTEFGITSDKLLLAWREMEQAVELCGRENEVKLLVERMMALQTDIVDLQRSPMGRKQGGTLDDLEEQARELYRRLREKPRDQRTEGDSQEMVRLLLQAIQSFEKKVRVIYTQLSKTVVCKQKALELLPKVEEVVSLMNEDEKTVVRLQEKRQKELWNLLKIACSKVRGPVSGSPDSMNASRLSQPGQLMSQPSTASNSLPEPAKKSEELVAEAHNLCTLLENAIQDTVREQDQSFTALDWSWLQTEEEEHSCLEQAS

[5] = target: T2, Dual specificity protein kinase TTK (Homo sapiens) (UniProt P33981); experiment: Inhibition of human recombinant TTK at 15 nM related to control ULK1
T2 sequence (whole entry): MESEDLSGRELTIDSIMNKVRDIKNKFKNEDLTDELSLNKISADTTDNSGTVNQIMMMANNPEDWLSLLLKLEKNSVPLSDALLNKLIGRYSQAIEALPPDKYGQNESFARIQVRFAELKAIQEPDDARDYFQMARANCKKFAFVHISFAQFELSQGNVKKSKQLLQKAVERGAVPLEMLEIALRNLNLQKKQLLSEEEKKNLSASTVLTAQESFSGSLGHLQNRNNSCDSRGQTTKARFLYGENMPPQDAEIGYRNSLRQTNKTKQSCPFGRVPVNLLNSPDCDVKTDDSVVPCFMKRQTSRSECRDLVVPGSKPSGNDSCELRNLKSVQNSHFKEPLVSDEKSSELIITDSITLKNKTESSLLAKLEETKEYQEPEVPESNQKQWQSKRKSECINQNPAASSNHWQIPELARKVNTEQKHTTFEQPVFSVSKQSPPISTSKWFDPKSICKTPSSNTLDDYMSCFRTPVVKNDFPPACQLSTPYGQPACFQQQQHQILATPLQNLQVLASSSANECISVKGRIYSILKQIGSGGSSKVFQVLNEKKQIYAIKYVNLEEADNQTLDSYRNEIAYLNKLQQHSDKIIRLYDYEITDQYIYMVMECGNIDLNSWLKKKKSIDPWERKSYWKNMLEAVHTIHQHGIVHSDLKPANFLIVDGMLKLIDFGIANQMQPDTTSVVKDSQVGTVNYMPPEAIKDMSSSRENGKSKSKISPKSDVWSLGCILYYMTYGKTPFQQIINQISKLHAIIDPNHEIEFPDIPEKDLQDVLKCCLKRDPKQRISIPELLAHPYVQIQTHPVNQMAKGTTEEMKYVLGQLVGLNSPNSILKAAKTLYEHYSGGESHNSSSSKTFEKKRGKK

[6] = target: Tyrosine-protein kinase Blk (Homo sapiens) (UniProt P51451); experiment: Inhibition of human recombinant BLK at 15 nM related to control ULK1
Tyrosine-protein kinase Blk (Homo sapiens), sequence (P51451 2-505 limits assumed): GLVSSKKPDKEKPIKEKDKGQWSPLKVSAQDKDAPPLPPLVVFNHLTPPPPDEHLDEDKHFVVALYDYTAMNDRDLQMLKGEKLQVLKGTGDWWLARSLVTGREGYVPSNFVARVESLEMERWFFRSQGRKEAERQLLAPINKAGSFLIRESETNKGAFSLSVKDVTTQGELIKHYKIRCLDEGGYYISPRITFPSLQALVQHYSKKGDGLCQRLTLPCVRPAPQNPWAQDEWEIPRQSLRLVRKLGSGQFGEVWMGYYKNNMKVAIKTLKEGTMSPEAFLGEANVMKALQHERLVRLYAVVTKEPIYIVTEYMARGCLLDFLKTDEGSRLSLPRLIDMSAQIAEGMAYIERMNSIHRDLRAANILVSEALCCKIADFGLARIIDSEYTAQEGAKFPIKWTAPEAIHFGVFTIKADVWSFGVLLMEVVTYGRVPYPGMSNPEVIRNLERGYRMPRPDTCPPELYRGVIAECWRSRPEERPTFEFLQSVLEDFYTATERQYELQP

[7] = target: Homeodomain-interacting protein kinase 1 (Homo sapiens) (UniProt Q86Z02); experiment: Inhibition of human recombinant HIPK1 at 15 nM related to control ULK1
Homeodomain-interacting protein kinase 1 (Homo sapiens), sequence (Q86Z02 whole entry, looked up): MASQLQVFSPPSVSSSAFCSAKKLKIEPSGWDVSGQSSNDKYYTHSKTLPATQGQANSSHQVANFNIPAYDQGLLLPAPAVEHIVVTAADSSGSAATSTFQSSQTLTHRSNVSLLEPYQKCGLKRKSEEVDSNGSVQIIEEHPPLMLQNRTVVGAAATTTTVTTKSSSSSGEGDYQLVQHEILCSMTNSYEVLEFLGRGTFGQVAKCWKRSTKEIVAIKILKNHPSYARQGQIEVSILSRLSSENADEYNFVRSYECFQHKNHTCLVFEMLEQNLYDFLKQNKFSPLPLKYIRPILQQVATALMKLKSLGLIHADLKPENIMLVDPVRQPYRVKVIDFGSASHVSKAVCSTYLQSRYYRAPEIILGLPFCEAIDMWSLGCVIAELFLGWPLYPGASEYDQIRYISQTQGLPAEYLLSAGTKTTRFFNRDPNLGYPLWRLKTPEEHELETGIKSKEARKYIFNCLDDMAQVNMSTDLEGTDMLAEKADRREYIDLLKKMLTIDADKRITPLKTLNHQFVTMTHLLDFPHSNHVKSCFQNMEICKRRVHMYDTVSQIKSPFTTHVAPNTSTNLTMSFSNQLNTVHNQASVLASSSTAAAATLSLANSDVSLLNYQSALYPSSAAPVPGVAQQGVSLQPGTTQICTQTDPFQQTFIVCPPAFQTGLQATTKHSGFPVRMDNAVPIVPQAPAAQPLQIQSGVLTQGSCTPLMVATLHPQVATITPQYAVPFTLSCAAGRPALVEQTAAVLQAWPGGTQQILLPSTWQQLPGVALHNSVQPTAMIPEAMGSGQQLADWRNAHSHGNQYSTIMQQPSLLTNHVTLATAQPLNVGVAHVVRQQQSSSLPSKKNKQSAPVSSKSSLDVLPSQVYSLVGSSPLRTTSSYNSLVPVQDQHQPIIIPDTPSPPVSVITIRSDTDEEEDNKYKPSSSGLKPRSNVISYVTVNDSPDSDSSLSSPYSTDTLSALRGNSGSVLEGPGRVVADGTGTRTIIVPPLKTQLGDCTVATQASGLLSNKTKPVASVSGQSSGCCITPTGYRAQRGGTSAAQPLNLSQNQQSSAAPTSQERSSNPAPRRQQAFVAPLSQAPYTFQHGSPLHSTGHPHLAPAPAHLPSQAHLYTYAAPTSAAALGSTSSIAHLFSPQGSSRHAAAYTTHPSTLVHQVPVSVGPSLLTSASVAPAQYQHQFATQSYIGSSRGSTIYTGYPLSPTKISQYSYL

U2OS = experiment: Inhibition of autophagy in human U2OS cells assessed as ATG12-positive puncta formation at 5 uM incubated for 2.5 hrs in presence of AZD8055 by Fluorescent microscopy based analysis; assay type: functional, cell-based
In short: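 U2OS cells treated 2.5 hr with vehicle or 100 nM AZD8055, with or without 5 μM inhibitor; fixed and immunostained for endogenous ATG12; ATG12-positive puncta (phagophores) assessed by fluorescence microscopy.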

[8] = target: Serine/threonine-protein kinase 25 (Homo sapiens) (UniProt O00506); experiment: Inhibition of human recombinant YSK1 at 40 nM related to control ULK1
Serine/threonine-protein kinase 25 (Homo sapiens), sequence (O00506 whole entry, looked up): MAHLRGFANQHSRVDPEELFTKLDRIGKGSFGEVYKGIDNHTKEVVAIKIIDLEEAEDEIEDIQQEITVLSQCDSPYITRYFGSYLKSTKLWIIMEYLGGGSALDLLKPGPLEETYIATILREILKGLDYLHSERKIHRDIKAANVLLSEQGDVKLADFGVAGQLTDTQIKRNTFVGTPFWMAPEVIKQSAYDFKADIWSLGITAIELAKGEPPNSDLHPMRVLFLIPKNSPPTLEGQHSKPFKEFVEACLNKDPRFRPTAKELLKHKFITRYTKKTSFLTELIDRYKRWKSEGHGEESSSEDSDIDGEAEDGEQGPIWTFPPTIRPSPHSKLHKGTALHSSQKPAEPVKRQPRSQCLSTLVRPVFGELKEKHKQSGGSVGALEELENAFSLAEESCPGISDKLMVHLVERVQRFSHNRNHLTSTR

[9] = target: T3, NUAK family SNF1-like kinase 1 (Homo sapiens) (UniProt O60285); experiment: Inhibition of human recombinant NuaK1 at 40 nM in presence of ATP by radiometric assay relative to control
T3 sequence (whole entry): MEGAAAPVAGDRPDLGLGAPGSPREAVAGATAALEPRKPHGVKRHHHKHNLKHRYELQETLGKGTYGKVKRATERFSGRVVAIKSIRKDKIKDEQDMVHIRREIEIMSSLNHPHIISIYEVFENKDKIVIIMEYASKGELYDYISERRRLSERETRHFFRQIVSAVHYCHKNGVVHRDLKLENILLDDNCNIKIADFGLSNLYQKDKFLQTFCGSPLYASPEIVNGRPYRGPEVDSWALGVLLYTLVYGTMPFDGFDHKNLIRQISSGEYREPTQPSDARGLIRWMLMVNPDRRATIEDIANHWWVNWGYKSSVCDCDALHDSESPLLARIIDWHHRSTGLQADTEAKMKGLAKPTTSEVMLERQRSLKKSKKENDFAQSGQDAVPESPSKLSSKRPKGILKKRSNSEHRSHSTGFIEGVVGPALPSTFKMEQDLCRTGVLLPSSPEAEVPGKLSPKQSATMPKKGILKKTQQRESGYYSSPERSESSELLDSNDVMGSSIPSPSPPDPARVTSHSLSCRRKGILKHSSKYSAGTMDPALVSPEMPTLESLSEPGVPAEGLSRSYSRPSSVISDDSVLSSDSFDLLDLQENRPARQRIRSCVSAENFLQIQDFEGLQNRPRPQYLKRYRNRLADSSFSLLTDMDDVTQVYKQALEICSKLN

inhibition [1]: 5%
fold change (FC) [2]: 1.05
inhibition [3]: 0%
inhibition [4]: 2%
Compound: CNC(=O)c1ccccc1Oc1nc(Nc2cc(OC)c(OC)c(OC)c2)ncc1Br

fold change (FC) [5]: 0.25
fold change (FC) [6]: 0.11
fold change (FC) [7]: 0
Compound: CC(C)[C@H](NC(=O)c1cc(-c2cnn3cc(-c4ccc(OCCN5CCCCC5)cc4)cnc23)cs1)C(F)(F)F

fold change (FC) [8]: 0
inhibition [9]: 5%
Compound: O=C(N[C@@H](C1CC1)C(F)(F)F)c1cc(-c2cnn3cc(-c4ccc(F)cc4)cnc23)cs1
inhibition (U2OS): Active
